Results published in ChEMBL document CHEMBL3632499, “Synthesis and Antiproliferative Activity Evaluation of the Disulfide-Containing Cyclic Peptide Thiochondrilline C and Derivatives” (J Nat Prod, 2015).

Tests used:
Assay type in all cases: functional
SR = assay: Antiproliferative activity against human SR cells
How it was run: (§1)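 Run in the National Cancer Institute 60 cancer cell line panel. Read-outs: GI50, the concentration causing 50% growth inhibition; TGI, the concentration causing total growth inhibition; LC50, the concentration causing 50% net cell killing. Values are averages ± SEM from two independent determinations.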

[1] = Antiproliferative activity against human BT549 cells
How it was run: (§2)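 Profiled in the National Cancer Institute 60 cancer cell line screen. Reported GI50 is the concentration giving 50% growth inhibition, TGI the concentration giving total growth inhibition, and LC50 the concentration giving 50% net cell killing. Values are averages ± SEM from two independent determinations.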

HCT-116 = assay: Antiproliferative activity against human HCT116 cells; how it was run: as §2
OVCAR-3 = assay: Antiproliferative activity against human OVCAR3 cells; how it was run: as §2
HT-29 = assay: Antiproliferative activity against human HT-29 cells; how it was run: as §2
[2] = Antiproliferative activity against human SF539 cells; how it was run: as §2
M14 = assay: Antiproliferative activity against human M14 cells; how it was run: as §2
SK-OV-3 = assay: Antiproliferative activity against human SKOV3 cells; how it was run: as §2
[3] = Antiproliferative activity against human MOLT4 cells; how it was run: as §2
UO-31 = assay: Antiproliferative activity against human UO31 cells; how it was run: as §1
[4] = Antiproliferative activity against human HCC2998 cells; how it was run: as §2
[5] = Antiproliferative activity against human NCI-ADR-RES cells; how it was run: as §2
OVCAR-8 = assay: Antiproliferative activity against human OVCAR8 cells; how it was run: as §2
CAKI-1 = assay: Antiproliferative activity against human Caki1 cells; how it was run: as §2
[6] = Antiproliferative activity against human COLO205 cells; how it was run: as §2
[7] = Antiproliferative activity against human RPMI8226 cells; how it was run: as §2
HOP-62 = assay: Antiproliferative activity against human HOP62 cells; how it was run: as §2
NCI-H460 = assay: Antiproliferative activity against human NCI-H460 cells; how it was run: as §2
SK-MEL-2 = assay: Antiproliferative activity against human SK-MEL-2 cells; how it was run: as §2
HCT-15 = assay: Antiproliferative activity against human HCT15 cells; how it was run: as §2
SK-MEL-28 = assay: Antiproliferative activity against human SK-MEL-28 cells; how it was run: as §2
TK-10 = assay: Antiproliferative activity against human TK10 cells; how it was run: as §1
MDA-MB-231 = assay: Antiproliferative activity against human MDA-MB-231 cells; how it was run: as §2
786-0 = assay: Antiproliferative activity against human 786-0 cells; how it was run: as §2
NCI-H522 = assay: Antiproliferative activity against human NCI-H522 cells; how it was run: as §2
[8] = Antiproliferative activity against human SF295 cells; how it was run: as §2
PC-3 = assay: Antiproliferative activity against human PC3 cells; how it was run: as §2
T47D = assay: Antiproliferative activity against human T47D cells; how it was run: as §1
OVCAR-4 = assay: Antiproliferative activity against human OVCAR4 cells; how it was run: as §2
SK-MEL-5 = assay: Antiproliferative activity against human SK-MEL-5 cells; how it was run: as §2
[9] = Antiproliferative activity against human HOP92 cells; details: HOP-92; how it was run: as §2
[10] = read-out: LC50 (the source's name)

## C[C@H](NC(=O)[C@@H]1CSSC[C@@H](NC(=O)c2nc3ccccc3cc2O)C(=O)NCC(=O)N1C)c1ccccc1
SR
  GI50: 200 nM
  TGI: 1200 nM
SR; [10]
  CC50: > 50 µM
[1]; BT-549
  GI50: 6.9 µM
  TGI: 16.1 µM
[1]; BT-549, read-out: LC50 (the source's name)
  CC50: 37.6 µM
HCT-116
  GI50: 1800 nM
  TGI: 6 µM
HCT-116; [10]
  CC50: 18.3 µM
OVCAR-3
  GI50: 600 nM
  TGI: 1400 nM
OVCAR-3; [10]
  CC50: 3.1 µM
HT-29
  GI50: 1200 nM
  TGI: 3.9 µM
HT-29; [10]
  CC50: 12.4 µM
[2]; SF-539
  GI50: 2000 nM
  TGI: 9.4 µM
[2]; SF-539, read-out: LC50 (the source's name)
  CC50: 27.3 µM
M14
  GI50: 300 nM
  TGI: 10.3 µM
M14; [10]
  CC50: > 50 µM
SK-OV-3
  GI50: 5.8 µM
  TGI: 21.3 µM
SK-OV-3; [10]
  CC50: > 50 µM
[3]; MOLT-4
  GI50: 900 nM
  TGI: 3.3 µM
[3]; MOLT-4, read-out: LC50 (the source's name)
  CC50: > 50 µM
UO-31
  GI50: 5.8 µM
  TGI: 13.3 µM
UO-31; [10]
  CC50: 30.8 µM
[4]; HCC 2998
  GI50: 7.9 µM
  TGI: 17.9 µM
[4]; HCC 2998, read-out: LC50 (the source's name)
  CC50: > 50 µM
[5]
  GI50: 11 µM
  TGI: > 50 µM
[5]; [10]
  CC50: > 50 µM
OVCAR-8
  GI50: 5.2 µM
  TGI: 17.8 µM
OVCAR-8; [10]
  CC50: > 50 µM
CAKI-1
  GI50: 7.3 µM
  TGI: 18.5 µM
CAKI-1; [10]
  CC50: 47.4 µM
[6]; COLO 205
  GI50: 1000 nM
  TGI: 2300 nM
[6]; COLO 205, read-out: LC50 (the source's name)
  CC50: 7.2 µM
[7]; RPMI-8226
  GI50: 5.7 µM
  TGI: 21.6 µM
[7]; RPMI-8226, read-out: LC50 (the source's name)
  CC50: > 50 µM
HOP-62
  GI50: 12.2 µM
  TGI: 21 µM
HOP-62; [10]
  CC50: 36.8 µM
NCI-H460
  GI50: 1300 nM
  TGI: 8 µM
NCI-H460; [10]
  CC50: 30.5 µM
SK-MEL-2
  GI50: 2600 nM
  TGI: 10.1 µM
SK-MEL-2; [10]
  CC50: 27.1 µM
HCT-15
  GI50: 2600 nM
  TGI: 9.7 µM
HCT-15; [10]
  CC50: 25.9 µM
SK-MEL-28
  GI50: 900 nM
  TGI: 9.9 µM
SK-MEL-28; [10]
  CC50: 31.8 µM
TK-10
  GI50: 8.1 µM
  TGI: 15.4 µM
TK-10; [10]
  CC50: 29.7 µM
MDA-MB-231
  GI50: 1900 nM
  TGI: 7.9 µM
MDA-MB-231; [10]
  CC50: 26 µM
786-0
  GI50: 2500 nM
  TGI: 9.8 µM
786-0; [10]
  CC50: 33.5 µM
NCI-H522
  GI50: 3.6 µM
  TGI: 10.5 µM
NCI-H522; [10]
  CC50: 29.1 µM
[8]; SF-295
  GI50: 7.4 µM
  TGI: 16.3 µM
[8]; SF-295, read-out: LC50 (the source's name)
  CC50: 35.8 µM
PC-3
  GI50: 6.1 µM
  TGI: 13.5 µM
PC-3; [10]
  CC50: 30.3 µM
T47D
  GI50: 1100 nM
  TGI: 3.8 µM
T47D; [10]
  CC50: 24.8 µM
OVCAR-4
  GI50: 8 µM
  TGI: 18.4 µM
OVCAR-4; [10]
  CC50: 42.4 µM
SK-MEL-5
  GI50: 600 nM
  TGI: 3.8 µM
SK-MEL-5; [10]
  CC50: 15.6 µM
[9]
  GI50: 9.7 µM
  TGI: 18.6 µM
